Test results as given in ChEMBL document CHEMBL2346584, “Microwave assisted nano (ZnO-TiO2) catalyzed synthesis of some new 4,5,6,7-tetrahydro-6-((5-substituted-1,3,4-oxadiazol-2-yl)methyl)thieno[2,3-c]pyridine as antimicrobial agents” (2013).
In brackets after ≈: the same amount, converted by molar mass. Activity calls are given as the source filed them. No cut-off for these calls is given here.

Assays:
Pseudomonas aeruginosa [1] = assay: Antibacterial activity against Pseudomonas aeruginosa NCIM 2036 by agar method; format: functional
Procedure, shortened: (§1)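 Read-out was the minimum inhibitory concentration (MIC), determined by the standard agar method. Ciprofloxacin and ampicillin served as reference antibacterial standards.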

Bacillus subtilis [2] = assay: Antibacterial activity against Bacillus subtilis NCIM 2063 by agar method; format: functional; procedure, shortened: as §1
Candida albicans = assay: Antifungal activity against Candida albicans NCIM 3471 by agar method; format: functional
Procedure, shortened: (§2)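 MIC values were obtained with the standard agar method, with miconazole as the reference antifungal standard.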

Aspergillus niger = assay: Antifungal activity against Aspergillus niger NCIM 1196 by agar method; format: functional; procedure, shortened: as §2
Staphylococcus aureus = assay: Antibacterial activity against Staphylococcus aureus NCIM 2901 by agar method; format: functional; procedure, shortened: as §1
Escherichia coli = assay: Antibacterial activity against Escherichia coli NCIM 2256 by agar method; format: functional; procedure, shortened: as §1
Bacillus subtilis [3] = assay: Antibacterial activity against Bacillus subtilis NCIM 2063 up to 400 ug/ml by agar method; format: functional, organism-based; procedure, shortened: as §1
Pseudomonas aeruginosa [4] = assay: Antibacterial activity against Pseudomonas aeruginosa NCIM 2036 up to 400 ug/ml by agar method; format: functional, organism-based; procedure, shortened: as §1

MIC (Pseudomonas aeruginosa [1])	MIC (Bacillus subtilis [2])	MIC (Candida albicans)	MIC (Aspergillus niger)	MIC (Staphylococcus aureus)	MIC (Escherichia coli)	SMILES	Activity (Bacillus subtilis [3])	Activity (Pseudomonas aeruginosa [4])
100 µg/mL (≈ 317 µM)	50 µg/mL (≈ 159 µM)	20 µg/mL (≈ 63.4 µM)	60 µg/mL (≈ 190 µM)	25 µg/mL (≈ 79.3 µM)	25 µg/mL (≈ 79.3 µM)	Fc1ccc(-c2nnc(CN3CCc4ccsc4C3)o2)cc1	–	–
200 µg/mL (≈ 603 µM)	100 µg/mL (≈ 301 µM)	80 µg/mL (≈ 241 µM)	140 µg/mL (≈ 422 µM)	100 µg/mL (≈ 301 µM)	125 µg/mL (≈ 377 µM)	Clc1ccccc1-c1nnc(CN2CCc3ccsc3C2)o1	–	–
150 µg/mL (≈ 503 µM)	100 µg/mL (≈ 335 µM)	40 µg/mL (≈ 134 µM)	60 µg/mL (≈ 201 µM)	50 µg/mL (≈ 168 µM)	50 µg/mL (≈ 168 µM)	c1ccc(-c2nnc(CN3CCc4ccsc4C3)o2)nc1	–	–
150 µg/mL (≈ 494 µM)	50 µg/mL (≈ 165 µM)	40 µg/mL (≈ 132 µM)	80 µg/mL (≈ 264 µM)	75 µg/mL (≈ 247 µM)	25 µg/mL (≈ 82.4 µM)	c1csc(-c2nnc(CN3CCc4ccsc4C3)o2)c1	–	–
250 µg/mL (≈ 753 µM)	100 µg/mL (≈ 301 µM)	60 µg/mL (≈ 181 µM)	100 µg/mL (≈ 301 µM)	75 µg/mL (≈ 226 µM)	100 µg/mL (≈ 301 µM)	Clc1ccc(-c2nnc(CN3CCc4ccsc4C3)o2)cc1	–	–
125 µg/mL (≈ 341 µM)	75 µg/mL (≈ 205 µM)	20 µg/mL (≈ 54.6 µM)	60 µg/mL (≈ 164 µM)	75 µg/mL (≈ 205 µM)	50 µg/mL (≈ 137 µM)	Clc1ccc(-c2nnc(CN3CCc4ccsc4C3)o2)c(Cl)c1	–	–
125 µg/mL (≈ 437 µM)	100 µg/mL (≈ 349 µM)	60 µg/mL (≈ 210 µM)	120 µg/mL (≈ 419 µM)	75 µg/mL (≈ 262 µM)	50 µg/mL (≈ 175 µM)	c1c[nH]c(-c2nnc(CN3CCc4ccsc4C3)o2)c1	–	–
100 µg/mL (≈ 273 µM)	50 µg/mL (≈ 137 µM)	20 µg/mL (≈ 54.6 µM)	120 µg/mL (≈ 328 µM)	50 µg/mL (≈ 137 µM)	50 µg/mL (≈ 137 µM)	Clc1cccc(Cl)c1-c1nnc(CN2CCc3ccsc3C2)o1	–	–
–	–	60 µg/mL (≈ 191 µM)	140 µg/mL (≈ 447 µM)	175 µg/mL (≈ 558 µM)	175 µg/mL (≈ 558 µM)	Oc1ccc(-c2nnc(CN3CCc4ccsc4C3)o2)cc1	inactive	inactive
175 µg/mL (≈ 534 µM)	125 µg/mL (≈ 382 µM)	80 µg/mL (≈ 244 µM)	140 µg/mL (≈ 428 µM)	100 µg/mL (≈ 305 µM)	125 µg/mL (≈ 382 µM)	COc1ccc(-c2nnc(CN3CCc4ccsc4C3)o2)cc1	–	–
–	–	40 µg/mL (≈ 121 µM)	100 µg/mL (≈ 304 µM)	100 µg/mL (≈ 304 µM)	125 µg/mL (≈ 379 µM)	Oc1ccc(-c2nnc(CN3CCc4ccsc4C3)o2)cc1O	inactive	inactive
300 µg/mL (≈ 1010 µM)	150 µg/mL (≈ 504 µM)	80 µg/mL (≈ 269 µM)	160 µg/mL (≈ 538 µM)	125 µg/mL (≈ 420 µM)	150 µg/mL (≈ 504 µM)	c1ccc(-c2nnc(CN3CCc4ccsc4C3)o2)cc1	–	–

SMILES	MIC (Pseudomonas aeruginosa [1])	MIC (Bacillus subtilis [2])	MIC (Candida albicans)	MIC (Aspergillus niger)	MIC (Staphylococcus aureus)	MIC (Escherichia coli)	Activity (Bacillus subtilis [3])	Activity (Pseudomonas aeruginosa [4])
Clc1ccc(COC(Cn2ccnc2)c2ccc(Cl)cc2Cl)c(Cl)c1 (stereo not given) [MICONAZOLE]	–	–	25 µg/mL (≈ 60.1 µM)	12.5 µg/mL (≈ 30 µM)	–	–	–	–
CC1(C)S[C@@H]2[C@H](NC(=O)[C@H](N)c3ccccc3)C(=O)N2[C@H]1C(=O)O [AMPICILLIN]	100 µg/mL (≈ 286 µM)	250 µg/mL (≈ 715 µM)	–	–	250 µg/mL (≈ 715 µM)	100 µg/mL (≈ 286 µM)	–	–
O=C(O)c1cn(C2CC2)c2cc(N3CCNCC3)c(F)cc2c1=O [CIPROFLOXACIN]	–	–	–	–	50 µg/mL (≈ 151 µM)	25 µg/mL (≈ 75.4 µM)	–	–
